Test results from ChEMBL document CHEMBL1134309, “O-Phosphonatomethylcholine, its analogues, alkyl esters, and their biological activity” (J Med Chem, 2001).
pIC50: −log10 of the molar value.

Assays:
[1] = system: HT-29; experiment: In vitro cytotoxic activity against colon adenocarcinoma (HT-29) cells assayed by inhibition of [3H]-labeled thymidine incorporation; type: functional, cell-based; conditions: Homo sapiens
Outline: (§1)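 Human tumour lines in 10% FBS medium (HT-29 and MES-SA in McCoy's 5a; NCI-H460 in RPMI 1640; DU-145 in MEM/Earle's), 37 °C, 5% CO2. Trypsin/EDTA-harvested, plated at 1 × 10⁴ cells/well, attached ~4 h. Serial dilutions tested, 8 wells/concentration. [methyl-³H]thymidine, 0.25 μCi/well, added at 24 h, then 48 more h (72 h total). Cells Triton-lysed, filter-harvested, counted. IC50 is the average of 3–5 determinations.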

[2] = system: DU-145; experiment: In vitro cytotoxic activity against prostate carcinoma (DU-145) cells assayed by inhibition of [3H]-labeled thymidine incorporation; type: functional, cell-based; conditions: Homo sapiens; outline: as §1
[3] = system: MES-SA (Homo sapiens); experiment: In vitro cytotoxic activity against uterine sarcoma (MES-SA) cells assayed by inhibition of [3H]-labeled thymidine incorporation
[4] = system: Lymphoma cell line; experiment: Percent decrease of Lymphoma mass of animals treated with the compound; type: functional; parameters: scale not given: the % may be the effect or the level left
Outline: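 Male SD rats, 2 months old, ~300 g, 4 per group. 10⁶ SD lymphoma cells given s.c. to the right flank. From day 10, drug in PBS pH 7.2 (3 mL, 1 mg/mL) was injected once daily next to the tumour for 10 days; controls got PBS only. Rats were killed 24 h later and lymphomas weighed. Result is mean mass decrease versus controls.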

[5] = system: NCI-H460; experiment: In vitro cytotoxic activity against nonsmall cell lung carcinoma (NCI-H460) cells assayed by inhibition of [3H]-labeled thymidine incorporation; type: functional, cell-based; conditions: Homo sapiens; outline: as §1
[6] = system: HT-29; experiment: In vitro cytotoxic activity against colon adenocarcinoma (HT-29) cells assayed by inhibition of [3H]-labeled thymidine incorporation; Not calculable; type: functional, cell-based, Homo sapiens; outline: as §1
[7] = system: MES-SA (Homo sapiens); experiment: In vitro cytotoxic activity against uterine sarcoma (MES-SA) cells assayed by inhibition of [3H]-labeled thymidine incorporation; Not calculable
[8] = system: DU-145; experiment: In vitro cytotoxic activity against prostate carcinoma (DU-145) cells assayed by inhibition of [3H]-labeled thymidine incorporation; Not calculable; type: functional, cell-based, Homo sapiens; outline: as §1
[9] = system: NCI-H460; experiment: In vitro cytotoxic activity against nonsmall cell lung carcinoma (NCI-H460) cells assayed by inhibition of [3H]-labeled thymidine incorporation; Not calculable; type: functional, cell-based, Homo sapiens; outline: as §1

Row | SMILES | pIC50 [1] | pIC50 [2] | pIC50 [3] | Activity [4] [%] | pIC50 [5] | IC50 [6] | IC50 [7] | IC50 [8] | IC50 [9]
1 | CCCCCCCCCCCCCCCCOP(=O)([O-])COCC[N+](C)(C)C | 5.32 | 4.77 | 5.68 | 41 | 4.80 | – | – | – | –
2 | CCCCCCCCCCCCCCCOP(=O)([O-])COCC[N+](C)(C)C | – | 4.70 | 5.02 | – | 4.74 | Not calculable | – | – | –
3 | CCCCCCCCCCCCOP(=O)([O-])COCC[N+](C)(C)C | – | 3.88 | – | – | 3.86 | Not calculable | Not calculable | – | –
4 | CCCCCCCCCCCCCCOP(=O)([O-])COCC[N+](C)(C)C | 4.91 | – | – | 30 | 4.39 | – | Not calculable | Not calculable | –
5 | CCCCCCCCCCOP(=O)([O-])COCC[N+](C)(C)C | – | – | – | – | – | Not calculable | Not calculable | Not calculable | Not calculable
6 | Nc1ccn([C@@H]2O[C@H](CO)[C@@H](O)C2(F)F)c(=O)n1 [GEMCITABINE] | 8.52 | 7.45 | 8.04 | – | 8.11 | – | – | – | –
7 | CCCCCCCCCCCCCCCCOP(=O)([O-])OCC[N+](C)(C)C [MILTEFOSINE] | 5.21 | 4.60 | 5.27 | – | 5.18 | – | – | – | –
8 | CC(=O)O[C@H]1C(=O)[C@@]2(C)[C@H]([C@H](OC(=O)c3ccccc3)[C@]3(O)C[C@H](OC(=O)[C@H](O)[C@@H](NC(=O)c4ccccc4)c4ccccc4)C(C)=C1C3(C)C)[C@]1(OC(C)=O)CO[C@@H]1C[C@@H]2O [PACLITAXEL] | 9.80 | – | 10.40 | – | 9.85 | – | – | – | –
9 | CC[C@]1(O)C[C@H]2CN(CCc3c([nH]c4ccccc34)[C@@](C(=O)OC)(c3cc4c(cc3OC)N(C=O)[C@H]3[C@@](O)(C(=O)OC)[C@H](OC(C)=O)[C@]5(CC)C=CCN6CC[C@]43[C@@H]65)C2)C1 [VINCRISTINE] | 11.00 | 8.95 | 10.70 | – | 9.89 | – | – | – | –
